Bioassay records as filed in PubChem BioAssay.
Sampled rows, rich in hits. Any-hit rate of the full collection: about 1%.
p-CIP stab down: p/CIP protein destabilization | Q05BA5 | F442A p/CIP-EGFP cells, EGFP fluorescence, 16 h | decrease of EGFP signal, % at 10 µM | 0.01% of 290,000 active | AID 1984;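 active means EGFP signal decrease of at least 30% at 10 µM or well 3 SD below plate mean, unless failing retest; inactive means the rest, including hits failing retest or dose response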
Target sequence (Q05BA5 1-1403): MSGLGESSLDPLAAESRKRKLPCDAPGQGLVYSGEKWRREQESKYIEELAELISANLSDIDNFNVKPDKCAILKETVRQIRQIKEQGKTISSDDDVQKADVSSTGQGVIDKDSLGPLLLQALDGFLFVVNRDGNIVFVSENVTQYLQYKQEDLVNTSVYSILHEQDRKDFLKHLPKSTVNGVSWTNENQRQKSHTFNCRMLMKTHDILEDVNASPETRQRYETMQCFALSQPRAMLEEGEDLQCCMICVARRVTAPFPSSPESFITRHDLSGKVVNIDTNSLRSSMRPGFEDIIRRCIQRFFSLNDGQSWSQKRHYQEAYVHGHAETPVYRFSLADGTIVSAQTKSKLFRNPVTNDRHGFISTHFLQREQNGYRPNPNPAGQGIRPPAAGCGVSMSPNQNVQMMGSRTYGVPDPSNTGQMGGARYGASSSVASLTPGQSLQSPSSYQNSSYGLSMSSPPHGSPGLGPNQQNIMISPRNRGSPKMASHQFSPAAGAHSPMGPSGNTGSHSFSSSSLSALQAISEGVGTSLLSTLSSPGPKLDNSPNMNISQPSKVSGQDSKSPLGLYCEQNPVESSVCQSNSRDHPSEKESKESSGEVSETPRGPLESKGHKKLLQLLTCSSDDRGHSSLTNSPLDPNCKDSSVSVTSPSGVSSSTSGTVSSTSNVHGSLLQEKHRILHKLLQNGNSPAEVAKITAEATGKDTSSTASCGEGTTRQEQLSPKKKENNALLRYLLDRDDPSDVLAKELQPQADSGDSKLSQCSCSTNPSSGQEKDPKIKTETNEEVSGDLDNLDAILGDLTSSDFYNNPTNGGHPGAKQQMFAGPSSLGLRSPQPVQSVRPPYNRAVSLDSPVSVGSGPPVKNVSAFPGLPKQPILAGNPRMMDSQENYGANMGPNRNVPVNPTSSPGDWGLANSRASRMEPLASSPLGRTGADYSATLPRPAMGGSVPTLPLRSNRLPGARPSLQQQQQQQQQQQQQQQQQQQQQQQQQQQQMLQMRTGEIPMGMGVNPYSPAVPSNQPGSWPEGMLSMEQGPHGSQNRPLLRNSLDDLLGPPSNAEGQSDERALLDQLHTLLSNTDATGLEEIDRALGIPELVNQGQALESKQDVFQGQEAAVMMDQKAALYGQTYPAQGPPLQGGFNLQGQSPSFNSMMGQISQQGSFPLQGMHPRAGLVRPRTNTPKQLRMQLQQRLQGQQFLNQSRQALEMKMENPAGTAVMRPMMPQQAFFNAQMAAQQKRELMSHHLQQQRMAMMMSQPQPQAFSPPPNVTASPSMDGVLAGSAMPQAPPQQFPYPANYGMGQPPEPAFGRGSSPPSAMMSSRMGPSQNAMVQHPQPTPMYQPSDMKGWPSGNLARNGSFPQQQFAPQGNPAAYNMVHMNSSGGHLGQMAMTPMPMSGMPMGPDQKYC
Lipid droplet: hepatic lipid droplet formation modulation; 0.4% of 240,000 active; inhibition, % at 6.5 µM; AML12 mouse hepatocytes, oleate lipid droplets, BODIPY imaging;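 active means lipid droplet intensity inhibited by at least 50%, with more than 500 cells counted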
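Material – mouse AML12 hepatocyte cell line, fixed after treatment · Compound dosing – one dose, 6.5 µM compound · Times – compound with oleate, overnight · Measured by – Image-based BODIPY and DAPI two-channel analysis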
CTSL1 counter: cathepsin L1 inhibition, PFM18AAP counter-screen. AID 1906. recombinant F. hepatica cathepsin L1, Z-Leu-Arg-MCA fluorescence. 0.49% of 300,000 active. inhibition, % at 5.96 µM;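 active means inhibition above the mean of all tested compounds plus 3 SD, set per screening campaign, cut at about 17% in these data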;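 further: 0% = plate median of test compound wells and 100% = 1 µM Z-Phe-Ala-diazomethylketone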
Arrestin-AP2 inh: inhibitors of human beta-arrestin and AP2 interaction; FITC-arrestin peptide / GST-AP2 beads, flow cytometry; AP2 beta2 appendage carries R879A mutation; inhibition, % at 10 µM; 0.31% of 340,000 active;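 active means inhibition above a set limit, near 3 SD of compounds lacking own fluorescence, cut at about 54% in these data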;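 further: plate controls were DMSO wells for no effect and 5 µM unlabelled arrestin peptide for full effect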
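test system = AP2 appendage R879A on GSH beads | buffer or medium = PBS plus Tween 20 (0.05%) and BSA (0.1%) | incubation = 12 min plus 1 h, RT | detection = bead flow cytometry, FITC channel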
Hep lipid conf: confirmation of inhibitors of hepatic lipid droplet formation; shares compounds with Lipid droplet; AML12 mouse hepatocytes, BODIPY lipid droplet imaging; droplets induced with 100 µM oleic acid; inhibition, % at 5.2 µM; 65% of 870 active; AID 463183;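 active means inhibition of lipid droplet metric at least 50%, with more than 300 cells in each of four replicates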;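 further: plate controls were DMSO with oleic acid for no effect and 5 µM Triacsin-C for full effect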
AML12 tox img: AML12 hepatocyte cytotoxicity (counter-screen) | shares compounds with Lipid droplet | z-score at 5 µM | 3% of 870 active | AML12 mouse hepatocytes, DAPI nuclear morphology cytotoxicity imaging; hits give high values; cells fed 100 µM oleate overnight; in the data active means z-score above about 6.3;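 further: compound exposure lasted overnight at 37 °C before fixation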
AML12 tox ATP: AML12 hepatocyte cytotoxicity, confirmed; 530 tested, under 10 active; shares compounds with Lipid droplet; AML12 mouse hepatocyte viability, ATP luminescence; cells loaded with 100 µM oleic acid; cytotoxicity, % at 50 µM; AID 463219;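 active means cytotoxicity above 50% in each of four replicates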;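 further: compound exposure lasted overnight at 37 °C before the ATP read; 0% = DMSO-treated cells and 100% = wells with no cells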
The depositor's hits bear a star.

Screening CSCC[C@H](NC(=O)OC(C)(C)C)c1nnc(SCC(N)=O)o1 returned p-CIP stab down 11, CTSL1 counter 6 and Arrestin-AP2 inh 7.
`CCOc1ccc(C(C)=O)cc1COC(=O)c1cccnc1SC` gave p-CIP stab down -15, Lipid droplet 11, CTSL1 counter 3 and Arrestin-AP2 inh -10.
Screening O=C1C(NS(=O)(=O)c2cccs2)=C(N2CCN(c3cccc(C(F)(F)F)c3)CC2)C(=O)c2ccccc21 returned p-CIP stab down -13, Lipid droplet 52*, CTSL1 counter 0, Arrestin-AP2 inh 7, Hep lipid conf 113*, AML12 tox img -0.37 and AML12 tox ATP 12.
For COc1cc2c(cc1NC(=O)CSc1nc3ccc(C)cc3[nH]1)oc1ccccc12 the results were p-CIP stab down 13, Lipid droplet 52*, CTSL1 counter 0, Hep lipid conf 99* and AML12 tox img -0.06.
Screening O=C(NCCn1cc(SCc2ccccc2)c2ccccc21)c1ccccc1F returned p-CIP stab down 6, Lipid droplet -30, CTSL1 counter 2 and Arrestin-AP2 inh 12.
For Cc1cccc(NC(=O)c2nc[nH]c2C(=O)NCC(=O)OC(C)(C)C)c1 the results were p-CIP stab down 1, Lipid droplet 52*, CTSL1 counter 0, Hep lipid conf 8 and AML12 tox img 0.56.
For N#CC(c1ccc(Cl)cc1)c1ccc2c(C(F)(F)F)cc(C(F)(F)F)nc2n1 (stereo not drawn) the results were p-CIP stab down -6, Lipid droplet 59*, CTSL1 counter 8, Arrestin-AP2 inh -9, Hep lipid conf -68 and AML12 tox img 6.2*.
Screening CCOc1cc(C(=O)CCC(=O)OCC(=O)Nc2ccc(C)c(S(=O)(=O)N(C)C)c2)ccc1O returned p-CIP stab down -14, Lipid droplet -21, CTSL1 counter -14 and Arrestin-AP2 inh 4.
Screening CCOc1ccc(CCNC(=O)COC(=O)c2cccnc2OCC)cc1OCC returned p-CIP stab down -11, Lipid droplet 98*, CTSL1 counter -1, Arrestin-AP2 inh 2, Hep lipid conf 105*, AML12 tox img -0.53 and AML12 tox ATP 9.
CCOc1ccc(C2=NNC(c3cccs3)=Nc3ccc(OC)cc32)cc1OCC was read as p-CIP stab down 3, Lipid droplet 55*, CTSL1 counter 0, Arrestin-AP2 inh 3, Hep lipid conf 71*, AML12 tox img 0.57 and AML12 tox ATP 20.
Screening O=c1c2cc(Br)ccc2[nH]c(=S)n1Cc1ccccn1 returned p-CIP stab down 5, Lipid droplet 10, CTSL1 counter -1 and Arrestin-AP2 inh -7.
`CSc1ccc(CN2CCN(C3CCCC3)C(CCO)C2)cc1` (stereo not drawn) gave p-CIP stab down 6, Lipid droplet 55*, CTSL1 counter 0, Arrestin-AP2 inh -2, Hep lipid conf -3 and AML12 tox img -0.55.
For CN(C)S(=O)(=O)c1ccc(C(=O)NCc2ccc3[nH]c4c(c3c2)CCCC4)cc1 the results were p-CIP stab down -1, Lipid droplet -1, CTSL1 counter 1 and Arrestin-AP2 inh -1.
O=C(NCC(=O)N(Cc1ccco1)C(C(=O)NC1CCCCC1)c1cccnc1)c1ccco1 (stereo not drawn) was read as p-CIP stab down -10, Lipid droplet 0, CTSL1 counter 2 and Arrestin-AP2 inh 7.
CC(C)c1c(O)nc(SCC(=O)N2CCOCC2)[nH]c1=O was read as p-CIP stab down -1, Lipid droplet 12, CTSL1 counter 0 and Arrestin-AP2 inh 4.
COc1ccc(CNC(=O)CN2C(=O)NC(C)(c3cccc4ccccc34)C2=O)cc1OC (stereo not drawn) was read as p-CIP stab down 6, Lipid droplet 78*, CTSL1 counter -3, Arrestin-AP2 inh 8, Hep lipid conf 105*, AML12 tox img -0.25 and AML12 tox ATP 14.
Cc1cc(OCC(O)CN(C)C(=O)C(C)Oc2ccccc2)ccc1Cl (stereo not drawn) was read as p-CIP stab down -15, Lipid droplet -37, CTSL1 counter 0 and Arrestin-AP2 inh -8.
CCOc1ccc(CCNC(=O)COC(=O)/C=C/c2ccc(OCC#N)c(OC)c2)cc1OCC was read as p-CIP stab down 4, Lipid droplet 63*, CTSL1 counter -7, Arrestin-AP2 inh 0, Hep lipid conf 103*, AML12 tox img -0.32 and AML12 tox ATP 1.
